The results in this text go back to ChEMBL document CHEMBL4007402 (J Med Chem, 2017).

Where only a bound is given, the exact number is not on record here.

In data set [1] the target is Platelet-derived growth factor receptor beta (Homo sapiens) (UniProt P09619). Kind of data set: Inhibition of recombinant TEL-fused PDGFR-beta (unknown origin) expressed in mouse BAF3 cells assessed as growth inhibition after 72 hrs by CellTiter-Glo or CCK-8 assay. Format: cell-based. Put shortly: (§1)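 Isogenic murine BaF3 cells transformed with TEL-fused kinases, whose proliferation depends on the fused kinase, were used. Parental BaF3 cells served as the general selectivity counter-screen. The anti-proliferative read-out was reported as GI50.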
Chain of Platelet-derived growth factor receptor beta (Homo sapiens) (P09619 whole entry, the tested form may be a part): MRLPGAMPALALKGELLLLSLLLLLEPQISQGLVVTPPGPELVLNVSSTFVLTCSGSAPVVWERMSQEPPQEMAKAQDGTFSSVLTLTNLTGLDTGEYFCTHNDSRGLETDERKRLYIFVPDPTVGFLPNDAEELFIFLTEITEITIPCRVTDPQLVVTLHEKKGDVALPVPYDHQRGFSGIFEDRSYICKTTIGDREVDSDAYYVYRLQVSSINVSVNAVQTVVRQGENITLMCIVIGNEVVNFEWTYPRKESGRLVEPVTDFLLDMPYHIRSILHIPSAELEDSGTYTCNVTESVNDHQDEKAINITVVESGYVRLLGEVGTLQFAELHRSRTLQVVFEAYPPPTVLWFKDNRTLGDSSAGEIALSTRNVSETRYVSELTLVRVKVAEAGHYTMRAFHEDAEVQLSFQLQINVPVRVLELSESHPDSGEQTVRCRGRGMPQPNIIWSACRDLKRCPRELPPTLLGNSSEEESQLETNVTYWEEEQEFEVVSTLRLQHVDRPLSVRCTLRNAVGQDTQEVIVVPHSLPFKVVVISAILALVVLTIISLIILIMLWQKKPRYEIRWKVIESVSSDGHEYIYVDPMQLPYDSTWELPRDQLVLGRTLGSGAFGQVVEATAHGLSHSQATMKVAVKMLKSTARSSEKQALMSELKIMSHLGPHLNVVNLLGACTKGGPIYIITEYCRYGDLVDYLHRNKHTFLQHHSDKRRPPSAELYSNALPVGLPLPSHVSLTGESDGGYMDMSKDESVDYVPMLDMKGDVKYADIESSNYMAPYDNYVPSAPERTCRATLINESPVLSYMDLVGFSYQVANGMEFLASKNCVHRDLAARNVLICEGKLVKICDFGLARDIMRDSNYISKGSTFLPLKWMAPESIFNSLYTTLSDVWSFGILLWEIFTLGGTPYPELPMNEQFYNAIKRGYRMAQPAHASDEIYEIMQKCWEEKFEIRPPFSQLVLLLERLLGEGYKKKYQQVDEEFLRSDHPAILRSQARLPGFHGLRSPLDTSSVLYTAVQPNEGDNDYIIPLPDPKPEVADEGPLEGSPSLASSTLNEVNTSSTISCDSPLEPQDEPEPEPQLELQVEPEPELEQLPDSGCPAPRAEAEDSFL

A further data set relates to DU-145. Kind of data set: Growth inhibition of human DU145 cells after 72 hrs by CellTiter-Glo or CCK-8 assay. Format: functional. The settings on record: DU-145, 72 h.
The subject of the next data set is 5637. Kind of data set: Growth inhibition of human 5637 cells after 72 hrs by CellTiter-Glo or CCK-8 assay. Conditions: Homo sapiens, 5637, 72 h. The data set is classed as functional.
Data set [2] has as its target Mitogen-activated protein kinase 14 (Homo sapiens, UniProt Q16539). Kind of data set: Binding affinity to full length human p38alpha (1 to 360 amino acid residues) expressed in bacterial expression system assessed as percent control number at 1 uM by KINOMEscan assay. Put shortly: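 KINOMEscan competition binding panel of 468 kinases, with the compound tested at 1 µM. Binding is expressed as percent of control relative to DMSO.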

Data set [3] in a line: Tmax in Sprague-Dawley rat at 10 mg/kg, po. Format: ADME, organism-based. Conditions: in vivo. Put shortly:
(§2)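 Sprague Dawley rats given a single i.v. dose of 1 mg/kg or an oral dose of 10 mg/kg. Plasma AUC(0-t), AUC(0-∞), MRT(0-t), T1/2, Tmax and Cmax were derived and reported as mean±SD.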

Data set [4] is described as follows: Growth inhibition of CHL cells after 72 hrs by CellTiter-Glo or CCK-8 assay. Format: cell-based, Cricetulus griseus. Conditions: chinese hamster.
Data set [5] is described as follows: Growth inhibition of CHO cells after 72 hrs by CellTiter-Glo or CCK-8 assay. The data set is classed as cell-based, Cricetulus griseus. Conditions: chinese hamster.
In data set [6] the target is Receptor-type tyrosine-protein kinase FLT3 (Homo sapiens) (UniProt P36888). Kind of data set: Inhibition of recombinant TEL-fused FLT3 (unknown origin) expressed in mouse BAF3 cells assessed as growth inhibition after 72 hrs by CellTiter-Glo or CCK-8 assay. Format: cell-based. The procedure, abridged:
as §1

A short description of data set [7]: Mean residence time (0 to t) in Sprague-Dawley rat at 1 mg/kg, iv. The data set is classed as ADME, organism-based. The settings on record: in vivo. The procedure, abridged:
as §2

Data set [8] deals with Epithelial discoidin domain-containing receptor 1 (Homo sapiens, UniProt Q08345). Put plainly: Inhibition of human GST-tagged DDR1 catalytic domain expressed in baculovirus expression system by LanthaScreen assay.
Chain of Epithelial discoidin domain-containing receptor 1 (Q08345 whole entry, the tested form may be a part): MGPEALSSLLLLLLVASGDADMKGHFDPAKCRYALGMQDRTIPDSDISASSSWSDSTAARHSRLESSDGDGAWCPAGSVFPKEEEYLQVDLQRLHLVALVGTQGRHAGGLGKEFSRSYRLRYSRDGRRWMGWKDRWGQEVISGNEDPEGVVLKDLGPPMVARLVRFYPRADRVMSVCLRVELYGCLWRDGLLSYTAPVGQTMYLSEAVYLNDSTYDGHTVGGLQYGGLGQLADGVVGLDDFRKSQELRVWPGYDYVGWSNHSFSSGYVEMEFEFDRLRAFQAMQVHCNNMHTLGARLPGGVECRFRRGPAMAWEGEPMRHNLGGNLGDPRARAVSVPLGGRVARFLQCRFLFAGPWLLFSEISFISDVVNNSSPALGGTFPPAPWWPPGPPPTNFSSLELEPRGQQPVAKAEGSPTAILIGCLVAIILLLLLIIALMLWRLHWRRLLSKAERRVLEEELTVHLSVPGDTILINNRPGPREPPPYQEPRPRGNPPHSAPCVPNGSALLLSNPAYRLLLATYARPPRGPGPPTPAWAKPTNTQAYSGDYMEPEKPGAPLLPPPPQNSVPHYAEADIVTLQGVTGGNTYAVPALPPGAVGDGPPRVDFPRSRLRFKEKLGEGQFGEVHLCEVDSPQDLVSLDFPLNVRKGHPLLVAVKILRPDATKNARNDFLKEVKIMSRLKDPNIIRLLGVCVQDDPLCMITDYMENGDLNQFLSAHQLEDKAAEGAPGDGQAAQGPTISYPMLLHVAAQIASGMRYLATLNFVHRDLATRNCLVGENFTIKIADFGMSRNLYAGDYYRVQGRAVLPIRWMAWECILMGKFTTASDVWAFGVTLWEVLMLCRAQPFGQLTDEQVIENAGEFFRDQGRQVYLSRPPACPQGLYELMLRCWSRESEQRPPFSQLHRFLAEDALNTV
The next data set deals with T-24. Put plainly: Growth inhibition of human T24 cells after 72 hrs by CellTiter-Glo or CCK-8 assay. Format: functional. The settings on record: T-24, 72 h.
In data set [9] the target is Mast/stem cell growth factor receptor Kit (Homo sapiens) (UniProt P10721). Put plainly: Inhibition of recombinant TEL-fused c-KIT (unknown origin) expressed in mouse BAF3 cells assessed as growth inhibition after 72 hrs by CellTiter-Glo or CCK-8 assay. Format: cell-based. Put shortly:
as §1

In a further data set the test system is ACHN. Put plainly: Growth inhibition of human ACHN cells after 72 hrs by CellTiter-Glo or CCK-8 assay. Format: functional.
The nature of data set [10]: AUC (0 to t) in Sprague-Dawley rat at 1 mg/kg, iv up to 8 hrs. Also noted: time < 8 hr, dose 1 mg/kg, route intravenous. The settings on record: in vivo. The data set is classed as ADME, organism-based. Put shortly:
as §2

Chain of Receptor-type tyrosine-protein kinase FLT3 (Homo sapiens) (P36888 whole entry, the tested form may be a part): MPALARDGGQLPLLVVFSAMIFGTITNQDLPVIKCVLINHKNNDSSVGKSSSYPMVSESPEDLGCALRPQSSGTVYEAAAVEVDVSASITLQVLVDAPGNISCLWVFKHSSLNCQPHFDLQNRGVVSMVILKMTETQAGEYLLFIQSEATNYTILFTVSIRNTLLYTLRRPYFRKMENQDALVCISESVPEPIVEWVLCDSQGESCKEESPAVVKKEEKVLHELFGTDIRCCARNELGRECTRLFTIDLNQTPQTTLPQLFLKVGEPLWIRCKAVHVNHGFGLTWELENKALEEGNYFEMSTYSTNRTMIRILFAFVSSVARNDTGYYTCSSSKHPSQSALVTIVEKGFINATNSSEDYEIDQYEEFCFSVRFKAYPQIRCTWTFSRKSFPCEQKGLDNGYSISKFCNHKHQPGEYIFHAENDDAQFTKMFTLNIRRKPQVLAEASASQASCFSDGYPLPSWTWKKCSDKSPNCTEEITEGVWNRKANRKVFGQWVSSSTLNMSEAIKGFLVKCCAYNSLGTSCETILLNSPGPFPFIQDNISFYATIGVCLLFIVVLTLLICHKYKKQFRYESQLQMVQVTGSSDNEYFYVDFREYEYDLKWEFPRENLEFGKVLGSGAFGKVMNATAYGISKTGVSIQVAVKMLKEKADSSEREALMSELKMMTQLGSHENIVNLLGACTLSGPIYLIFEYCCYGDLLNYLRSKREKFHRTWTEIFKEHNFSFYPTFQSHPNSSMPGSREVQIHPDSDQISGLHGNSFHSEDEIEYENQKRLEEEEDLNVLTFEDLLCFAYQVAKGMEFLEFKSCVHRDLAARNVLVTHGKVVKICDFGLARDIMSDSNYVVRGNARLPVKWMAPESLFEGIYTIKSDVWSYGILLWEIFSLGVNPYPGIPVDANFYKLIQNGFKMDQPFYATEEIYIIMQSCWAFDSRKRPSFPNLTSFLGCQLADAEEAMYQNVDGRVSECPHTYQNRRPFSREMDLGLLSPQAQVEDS
Chain of Mitogen-activated protein kinase 14 (Q16539 whole entry, the tested form may be a part): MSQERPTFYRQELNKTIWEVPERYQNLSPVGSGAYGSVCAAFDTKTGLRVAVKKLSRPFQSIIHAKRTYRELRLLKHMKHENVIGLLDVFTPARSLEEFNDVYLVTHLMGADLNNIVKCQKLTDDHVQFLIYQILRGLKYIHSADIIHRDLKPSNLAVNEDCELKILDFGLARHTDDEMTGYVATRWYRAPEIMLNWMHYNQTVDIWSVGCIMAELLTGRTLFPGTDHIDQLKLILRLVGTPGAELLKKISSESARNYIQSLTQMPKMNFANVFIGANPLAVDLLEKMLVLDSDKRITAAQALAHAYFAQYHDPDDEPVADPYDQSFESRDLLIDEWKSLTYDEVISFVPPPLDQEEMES
Chain of Mast/stem cell growth factor receptor Kit (Homo sapiens) (P10721 whole entry, the tested form may be a part): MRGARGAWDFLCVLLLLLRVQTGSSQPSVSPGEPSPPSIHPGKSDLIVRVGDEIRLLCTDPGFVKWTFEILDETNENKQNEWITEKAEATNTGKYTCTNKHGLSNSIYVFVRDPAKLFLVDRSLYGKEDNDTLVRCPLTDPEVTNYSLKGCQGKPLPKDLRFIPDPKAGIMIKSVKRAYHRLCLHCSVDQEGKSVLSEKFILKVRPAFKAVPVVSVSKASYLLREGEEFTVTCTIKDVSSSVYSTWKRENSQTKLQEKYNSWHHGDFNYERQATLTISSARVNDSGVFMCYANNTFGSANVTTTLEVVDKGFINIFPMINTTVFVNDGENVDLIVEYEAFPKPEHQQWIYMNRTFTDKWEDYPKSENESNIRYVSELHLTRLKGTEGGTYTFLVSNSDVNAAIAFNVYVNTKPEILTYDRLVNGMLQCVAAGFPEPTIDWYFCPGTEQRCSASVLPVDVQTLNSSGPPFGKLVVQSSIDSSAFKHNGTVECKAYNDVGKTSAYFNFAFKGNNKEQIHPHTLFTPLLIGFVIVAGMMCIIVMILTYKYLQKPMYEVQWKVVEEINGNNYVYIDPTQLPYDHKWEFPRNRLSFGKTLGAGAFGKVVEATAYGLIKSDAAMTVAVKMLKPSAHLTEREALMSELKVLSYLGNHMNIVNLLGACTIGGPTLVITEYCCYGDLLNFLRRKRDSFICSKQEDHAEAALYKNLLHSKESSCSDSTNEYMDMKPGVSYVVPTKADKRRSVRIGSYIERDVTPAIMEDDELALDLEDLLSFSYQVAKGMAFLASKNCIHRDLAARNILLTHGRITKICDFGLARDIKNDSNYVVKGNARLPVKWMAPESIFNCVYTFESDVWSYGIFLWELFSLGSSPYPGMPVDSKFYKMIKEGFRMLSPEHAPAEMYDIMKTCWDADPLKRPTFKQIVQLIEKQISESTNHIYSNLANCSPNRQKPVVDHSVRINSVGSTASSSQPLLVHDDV

`C=CC(=O)Nc1cc(Nc2ncc(C(=O)Nc3cc(NC(=O)c4cc(OC)c(OC)c(OC)c4)ccc3C)c(NC)n2)ccc1C`: the GI50 in data set [1] is 0.91 µM; in the data set on DU-145 it was 7.89 µM; in the data set with 5637, over 10 µM; in [6], over 10 µM; in the data set on T-24, 8.98 µM; in [9], 2.01 µM. In the data set on ACHN, the GI50 amounted to 4.93 µM. Besides, the Activity in [2] stood at 0%. Besides, the Tmax in [3] is 11.4 min. Moreover, the GI50 at 72 h in data set [4] and in data set [5] was over 10 µM throughout. In data set [7], the mean residence time (MRT last) stood at 13.4 min. In [8], this molecule registered an IC50 of 0.265 µM. Further, the AUC(0-t) at 8 h in data set [10] came to 1390 ng·h/mL.
